In general, MIC refers to the smallest concentration in the dilution series that meets the test's criterion for growth inhibition.

Converted amounts (≈) assume the structure as drawn. The source made the active and inactive calls.

The subject of data set [1] is Candida albicans. The experiment in a line: Antifungal activity against Candida albicans ATCC 10231 assessed as fungal growth inhibition by double dilution method. It is filed as functional. In a few lines: (§1)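 Broth microdilution after CLSI M27-A3/M38-A2 with minor changes. Single colony grown overnight in YPD at 35 °C, 200 rpm. Compound final range 0.06-31.3 µg/mL; incubated 48 h at 35 °C.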

The subject of data set [2] is Candida albicans. Description: Antifungal activity against Candida albicans ATCC 64124 assessed as fungal growth inhibition by double dilution method. The class given is functional. In a few lines: (§2)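 Broth microdilution after CLSI M27-A3/M38-A2 with minor modifications. A single colony was grown overnight in YPD at 35 °C with shaking at 200 rpm. Cells were mixed 1:1 with compound (final 0.06-31.3 µg/mL, from DMSO stocks) and incubated 48 h at 35 °C.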

The test system of data set [3] is Candida albicans. The experiment in a line: Antifungal activity against itraconazole/fluconazole susceptible Candida albicans ATCC MYA-2876 assessed as fungal growth inhibition by double dilution method. The class given is functional. A digest of the protocol:
as §2

Data set [4] relates to Candida albicans. The experiment in a line: Antifungal activity against itraconazole/fluconazole resistant Candida albicans ATCC 90819 assessed as fungal growth inhibition by double dilution method. It is filed as functional. A digest of the protocol: as §2
Data set [5] relates to Candida albicans. The experiment in a line: Antifungal activity against itraconazole/fluconazole susceptible Candida albicans ATCC MYA-2310 assessed as fungal growth inhibition by double dilution method. The class given is functional. A digest of the protocol:
as §2

In data set [6] the test system is Candida albicans. Description: Antifungal activity against itraconazole/fluconazole resistant Candida albicans ATCC MYA-1237 assessed as fungal growth inhibition by double dilution method. The class given is functional. A digest of the protocol: as §2
The subject of data set [7] is Candida albicans. The experiment in a line: Antifungal activity against itraconazole/fluconazole resistant Candida albicans ATCC MYA-1003 assessed as fungal growth inhibition by double dilution method. The class given is functional. In a few lines:
as §2

Data set [8] has as its system Nakaseomyces glabratus. The experiment in a line: Antifungal activity against Candida glabrata ATCC 2001 assessed as fungal growth inhibition by double dilution method. The class given is functional. In a few lines:
as §1

The test system of data set [9] is Pichia kudriavzevii. Description: Antifungal activity against Pichia kudriavzevii ATCC 6258 assessed as fungal growth inhibition by double dilution method. It is filed as functional. A digest of the protocol:
as §1

The test system of data set [10] is Nakaseomyces glabratus. The experiment in a line: Antifungal activity against Candida glabrata ATCC 22019 assessed as fungal growth inhibition by double dilution method. It is filed as functional. A digest of the protocol: as §1
Data set [11] relates to [Candida] auris. Description: Antifungal activity against Candida auris AR Bank # 0384 assessed as fungal growth inhibition by double dilution method. The class given is functional. The following applies: Candidozyma auris. In a few lines: as §1
Data set [12] concerns [Candida] auris. Description: Antifungal activity against Candida auris AR Bank # 0390 assessed as fungal growth inhibition by double dilution method. The class given is functional. As to conditions: Candidozyma auris. A digest of the protocol: as §1
Data set [13] relates to Cryptococcus neoformans. Description: Antifungal activity against Cryptococcus neoformans ATCC MYA-895 assessed as fungal growth inhibition by double dilution method. It is filed as functional. A digest of the protocol:
as §1

Data set [14] has as its system Aspergillus terreus. Description: Antifungal activity against Aspergillus terreus ATCC MYA-3633 assessed as fungal growth inhibition by double dilution method. The class given is functional.
Data set [15] deals with Aspergillus fumigatus. Description: Antifungal activity against Aspergillus fumigatus NRRL 163 assessed as fungal growth inhibition by double dilution method. It is filed as functional.
In data set [16] the test system is Aspergillus flavus. The experiment in a line: Antifungal activity against Aspergillus flavus ATCC MYA-3631 assessed as fungal growth inhibition by double dilution method. The class given is functional.
Data set [17] relates to Aspergillus nidulans. The experiment in a line: Antifungal activity against Aspergillus nidulans ATCC 38163 assessed as fungal growth inhibition by double dilution method. It is filed as functional.
Data set [18] has as its system Aspergillus fumigatus. Description: Antifungal activity against Aspergillus fumigatus NRRL 5109 assessed as fungal growth inhibition by double dilution method. It is filed as functional.
For data set [19], the system named is Aspergillus fumigatus. Description: Antifungal activity against Aspergillus fumigatus NRRL 6113 assessed as fungal growth inhibition by double dilution method. It is filed as functional.
For data set [20], the system named is [Candida] auris. Description: Antifungal activity against Candida auris AR Bank # 381 assessed as fungal growth inhibition by double dilution method. It is filed as functional. As to conditions: Candidozyma auris. A digest of the protocol: as §1
For data set [21], the system named is [Candida] auris. Description: Antifungal activity against Candida auris AR Bank # 382 assessed as fungal growth inhibition by double dilution method. The class given is functional. The following applies: Candidozyma auris. In a few lines:
as §1

The subject of data set [22] is [Candida] auris. The experiment in a line: Antifungal activity against Candida auris AR Bank # 383 assessed as fungal growth inhibition by double dilution method. It is filed as functional. The following applies: Candidozyma auris. In a few lines: as §1
The test system of data set [23] is [Candida] auris. Description: Antifungal activity against Candida auris AR Bank # 384 assessed as fungal growth inhibition by double dilution method. It is filed as functional. The following applies: Candidozyma auris. In a few lines: as §1
Data set [24] has as its system [Candida] auris. Description: Antifungal activity against Candida auris AR Bank # 385 assessed as fungal growth inhibition by double dilution method. The class given is functional. The following applies: Candidozyma auris. In a few lines: as §1
Data set [25] deals with [Candida] auris. The experiment in a line: Antifungal activity against Candida auris AR Bank # 386 assessed as fungal growth inhibition by double dilution method. The following applies: Candidozyma auris. It is filed as functional. A digest of the protocol: as §1
Data set [26] has as its system [Candida] auris. The experiment in a line: Antifungal activity against Candida auris AR Bank # 387 assessed as fungal growth inhibition by double dilution method. The class given is functional. As to conditions: Candidozyma auris. In a few lines: as §1
Data set [27] deals with [Candida] auris. The experiment in a line: Antifungal activity against Candida auris AR Bank # 388 assessed as fungal growth inhibition by double dilution method. The class given is functional. The following applies: Candidozyma auris. In a few lines: as §1
In data set [28] the test system is [Candida] auris. The experiment in a line: Antifungal activity against Candida auris AR Bank # 389 assessed as fungal growth inhibition by double dilution method. As to conditions: Candidozyma auris. The class given is functional. In a few lines:
as §1

Data set [29] relates to [Candida] auris. The experiment in a line: Antifungal activity against Candida auris AR Bank # 390 assessed as fungal growth inhibition by double dilution method. It is filed as functional. As to conditions: Candidozyma auris. In a few lines: as §1
For data set [30], the system named is Candida duobushaemulonii. The experiment in a line: Antifungal activity against Candida duobushaemulonii AR Bank # 391 assessed as fungal growth inhibition by double dilution method. The class given is functional. As to conditions: Candidozyma duobushaemuli. In a few lines:
as §1

In data set [31] the test system is Candida duobushaemulonii. The experiment in a line: Antifungal activity against Candida duobushaemulonii AR Bank # 392 assessed as fungal growth inhibition by double dilution method. The class given is functional. The following applies: Candidozyma duobushaemuli. In a few lines: as §1
In data set [32] the test system is [Candida] haemuloni. Description: Antifungal activity against Candida haemulonii AR Bank # 393 assessed as fungal growth inhibition by double dilution method. As to conditions: Candidozyma haemuli. The class given is functional. In a few lines: as §1
Data set [33] deals with Candida duobushaemulonii. The experiment in a line: Antifungal activity against Candida duobushaemulonii AR Bank # 394 assessed as fungal growth inhibition by double dilution method. It is filed as functional. As to conditions: Candidozyma duobushaemuli. A digest of the protocol: as §1
The test system of data set [34] is [Candida] haemuloni. Description: Antifungal activity against Candida haemulonii AR Bank # 395 assessed as fungal growth inhibition by double dilution method. It is filed as functional. The following applies: Candidozyma haemuli. In a few lines: as §1
The test system of data set [35] is Kodamaea ohmeri. Description: Antifungal activity against Kodamaea ohmeri AR Bank # 396 assessed as fungal growth inhibition by double dilution method. It is filed as functional. A digest of the protocol: as §1
Data set [36] relates to Pichia kudriavzevii. The experiment in a line: Antifungal activity against Pichia kudriavzevii AR Bank # 397 assessed as fungal growth inhibition by double dilution method. It is filed as functional. A digest of the protocol: as §1
For data set [37], the system named is Clavispora lusitaniae. The experiment in a line: Antifungal activity against Clavispora lusitaniae AR Bank # 398 assessed as fungal growth inhibition by double dilution method. It is filed as functional. In a few lines:
as §1

In data set [38] the test system is Saccharomyces cerevisiae. The experiment in a line: Antifungal activity against Saccharomyces cerevisiae AR Bank # 399 assessed as fungal growth inhibition by double dilution method. It is filed as functional. In a few lines: as §1
Data set [39] relates to Saccharomyces cerevisiae. Description: Antifungal activity against Saccharomyces cerevisiae AR Bank # 400 assessed as fungal growth inhibition by double dilution method. The class given is functional. In a few lines:
as §1

The subject of data set [40] is Candida albicans. The experiment in a line: Antibiofilm activity against Candida albicans ATCC 10231 assessed as reduction in biofilm production at 1.96 to 3.9 microg/ml by biofilm formation assay. It is filed as functional, organism-based. The following applies: dose 1.96-3.9 µg/ml.
Data set [41] concerns J774.A1. The experiment in a line: Cytotoxicity against J774A.1 cells assessed as reduction in cell viability at 31.3 microg/ml. It is filed as toxicity, cell-based. The following applies: mouse, dose 31.3 µg/ml. A digest of the protocol: (§3)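 Cells in DMEM with 10% FBS and 1% Pen/Strep, seeded at 10,000 cells/well and held overnight at 37 °C, 5% CO2. Compounds added at final 31.3-0.12 µg/mL (0.05% DMSO vehicle) for 24 h. Resazurin then added for 6 h; fluorescence read at ex 560/em 590. Triton X-100 1% as positive control; values normalized to vehicle. Run in quadruplicate.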

Data set [42] deals with HEK293. Description: Cytotoxicity against human HEK-293 cells assessed as reduction in cell viability at 31.3 microg/ml. The class given is toxicity, cell-based. The following applies: dose 31.3 µg/ml. In a few lines:
as §3

For `COc1cccc(NNC(=O)c2ccccn2)c1`, the minimal inhibitory concentration (MIC) in [1] came to 0.24 µg/mL (≈ 0.987 µM); in [2], 0.98 µg/mL (≈ 4.03 µM); in [3], 0.98 µg/mL (≈ 4.03 µM); in data set [4] it was 1.95 µg/mL (≈ 8.02 µM); in [5], 1.95 µg/mL (≈ 8.02 µM); in [6], 1.95 µg/mL (≈ 8.02 µM). Besides, the minimum inhibitory concentration (MIC) in data set [7] stood at 0.98 µg/mL (≈ 4.03 µM); in [8], 15.6 µg/mL (≈ 64.1 µM); in data set [9], 0.49 µg/mL (≈ 2.01 µM); in [10], 3.9 µg/mL (≈ 16 µM); in [11] it was 0.98 µg/mL (≈ 4.03 µM); in data set [12] it was 0.98 µg/mL (≈ 4.03 µM). Besides, the MIC was 0.24 µg/mL (≈ 0.987 µM) in [13]; 3.9 µg/mL (≈ 16 µM) in [14]; 7.8 µg/mL (≈ 32.1 µM) in data set [15]; > 31.3 µg/mL in [16]; 1.95 µg/mL (≈ 8.02 µM) in data set [17]; 3.9 µg/mL (≈ 16 µM) in [18]. For the same compound, the MIC in [19] is > 31.3 µg/mL; in data set [20], 3.9 µg/mL (≈ 16 µM); in [21] it was 0.98 µg/mL (≈ 4.03 µM); in data set [22], 0.98 µg/mL (≈ 4.03 µM); in data set [23] it was 0.98 µg/mL (≈ 4.03 µM); in data set [24], 3.9 µg/mL (≈ 16 µM). The MIC came out at 0.49 µg/mL (≈ 2.01 µM) in data set [25]; 0.49 µg/mL (≈ 2.01 µM) in data set [26]; 3.9 µg/mL (≈ 16 µM) in data set [27]; 0.49 µg/mL (≈ 2.01 µM) in [28]; 0.98 µg/mL (≈ 4.03 µM) in [29]; 1.95 µg/mL (≈ 8.02 µM) in [30]. Moreover, the minimal inhibitory concentration (MIC) in [31] turned out to be 1.95 µg/mL (≈ 8.02 µM); in [32], 0.49 µg/mL (≈ 2.01 µM); in [33], 0.98 µg/mL (≈ 4.03 µM); in data set [34] it was 0.49 µg/mL (≈ 2.01 µM); in data set [35], 0.49 µg/mL (≈ 2.01 µM); in data set [36], 0.49 µg/mL (≈ 2.01 µM). Further, the minimal inhibitory concentration (MIC) was 1.95 µg/mL (≈ 8.02 µM) in [37], 7.8 µg/mL (≈ 32.1 µM) in data set [38] and 7.8 µg/mL (≈ 32.1 µM) in data set [39]. Besides, the result in data set [40] was Active.
For `C[C@@H](c1ncncc1F)[C@](O)(Cn1cncn1)c1ccc(F)cc1F` [VORICONAZOLE], the Activity result in data set [41] and in data set [42] was “Non-Toxic” in each case.
